We go through three molecules from ChEMBL document CHEMBL5661966, “Aurora B couples chromosome alignment with anaphase by targeting BubR1, Mad2, and Cenp-E to kinetochores” (J Cell Biol, 2003).

SMILES strings stand for the structures. Activity calls are given as the source filed them. The calls are words filed in the database; no cut-off is given here.

In assay [1] the test system is HeLa. Kind of assay: Induction of cell cycle arrest in human HeLa cells assessed as mitotic index measured after 6 hrs relative to control. It counts as functional.
Assay [2] in a line: Inhibition of reassociation of kinetochore with BubR1 in human DLD-1 cells assessed as BubR1/ACA fluorescence ratio measured for 40 mins (reference value: 2.23+/-1.21). It counts as functional.
The nature of assay [3]: Inhibition of reassociation of kinetochore with BubR1 in human DLD-1 cells assessed as inter-kinetochore distance measured for 40 mins (reference value: 0.89+/-0.20 uM). It counts as functional.
In assay [4] the test system is HeLa. The assay is described as follows: Induction of cell cycle arrest in human HeLa cells assessed as increase in cyclin B1 level measured after 2 hrs by immunoblot analysis. It counts as functional, cell-based. The gist of the method: (§1)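 Mitotic HeLa cells were collected by selective detachment after a 12-h nocodazole block, washed free of nocodazole, and replated in the drug combinations. Cells were harvested at set times. Mitotic index was scored by MPM-2 reactivity, cyclin B1 was measured by immunoblot, and DNA content was read as histograms.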
In general terms: Immunoblotting shows a protein as a band on a membrane.

Assay [5] relates to HeLa. The assay is described as follows: Induction of mitosis in human HeLa cells assessed as cyclin B1 level at 18 hrs by flow cytometric analysis. It counts as functional, cell-based. On the technique in general: Flow cytometry measures light scatter and fluorescence of single cells or particles in a stream.
The subject of assay [6] is DLD-1. Kind of assay: Induction of cell cycle arrest in human DLD-1 cells assessed as accumulation of cells at mitotic stage upto 6 hrs by SEM analysis. It counts as functional, cell-based.
Assay [7] has as its system HeLa. The assay is described as follows: Induction of cell cycle arrest in human HeLa cells assessed as accumulation of cells at mitotic stage measured after 2 hrs. It counts as functional, cell-based. The essentials:
as §1

The test system of assay [8] is DLD-1. The assay is described as follows: Effect on human DLD-1 cells assessed as reduction in kinetochore bound Mad2 measured after 1 hr by immunofluorescence imaging analysis. It counts as functional, cell-based.
In assay [9] the test system is DLD-1. Kind of assay: Inhibition of chromosome alignment in human DLD-1 cells assessed as reduction of metaphase and anaphase spindle proportion for 1 hr. It counts as functional, cell-based.
Assay [10] has as its system DLD-1. The assay is described as follows: Effect on human DLD-1 cells assessed as localization of survivin to centromere measured after 1 hr by immunofluorescence imaging analysis. It counts as functional, cell-based.
The target in assay [11] is Mitotic checkpoint serine/threonine-protein kinase BUB1 beta (Homo sapiens) (UniProt O60566). Kind of assay: Inhibition of BubR1 phosphorylation in mitotic human HeLa cells released from G1/S blocks by immunoblotting analysis. It counts as cell-based.
The subject of assay [12] is DLD-1. The assay is described as follows: Effect on human DLD-1 cells assessed as reduction in kinetochore bound BubR1 measured after 1 hr by immunofluorescence imaging analysis. It counts as functional, cell-based.
For assay [13], the system named is DLD-1. The assay is described as follows: Inhibition of chromosome alignment in human DLD-1 cells assessed as abnormal chromosome appearance upto 6 hrs. It counts as functional, cell-based.
Another assay deals with DLD-1 (Homo sapiens). Kind of assay: Effect on paclitaxel pretreated human DLD-1 cells assessed as compromising of microtubule polymerization induced spindle check point function.
In assay [14] the test system is DLD-1. Kind of assay: Inhibition of sister chromatid separation in human DLD-1 cells. It counts as functional, cell-based.
For assay [15], the system named is DLD-1. The assay is described as follows: Effect on human DLD-1 cells assessed as reduction in fluorescence intensity of kinetochore bound BubR1/ACA ratio in presence of nocodazole measured by immunofluorescence imaging analysis relative to control. It counts as functional. Set-up: scale not given: the % may be the effect or the level left.
The subject of assay [16] is HeLa. The assay is described as follows: Effect on nocodazole pretreated human HeLa cells assessed as compromising of microtubule polymerization induced spindle check point function. It counts as functional, cell-based.
The test system of assay [17] is HeLa. The assay is described as follows: Induction of cell cycle arrest in human HeLa cells assessed as increase in cyclin B1 level measured after 1 hr by immunoblot analysis. It counts as functional, cell-based. The gist of the method: as §1
For assay [18], the system named is DLD-1. Kind of assay: Effect on human DLD-1 cells assessed as reduction in kinetochore bound CenP-E measured after 1 hr by immunofluorescence imaging analysis. It counts as functional, cell-based.
Assay [19] addresses Mitotic checkpoint serine/threonine-protein kinase BUB1 beta (Homo sapiens) (UniProt O60566). Kind of assay: Inhibition of BubR1 immunoprecipitate phosphorylation in mitotic human HeLa cells released from G1/S blocks. It counts as cell-based.
The test system of another assay is hTERT-HME1. The assay is described as follows: Induction of endoreduplication in human HME cells measured after 48 hrs. It counts as functional, cell-based.
In assay [20] the target is Mitotic checkpoint serine/threonine-protein kinase BUB1 beta (Homo sapiens) (UniProt O60566). Kind of assay: Inhibition of BubR1 phosphorylation in mitotic human HeLa cells released from G1/S blocks in presence of nocodazole by immunoblotting analysis. It counts as cell-based.
Assay [21] concerns HeLa. The assay is described as follows: Induction of cell cycle arrest in 12 hrs nocodazole block pretreated human HeLa cells assessed as mitotic stage exit in presence of nocodazole measured after 4 hrs. It counts as functional, cell-based. The essentials: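 HeLa cells were held in a nocodazole block for 2 or 12 h, and mitotic cells were harvested. They were replated in nocodazole alone or nocodazole plus test drug. Mitotic index was scored by MPM-2 reactivity after 4 h.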

The test system of assay [22] is DLD-1. The assay is described as follows: Effect on human DLD-1 cells assessed as localization of Aurora B to centromere measured after 1 hr by immunofluorescence imaging analysis. It counts as functional, cell-based.
The test system of assay [23] is HeLa. The assay is described as follows: Induction of mitosis in human HeLa cells assessed as peaked mitotic index at 10 hrs by flow cytometric analysis. It counts as functional, cell-based.
Another assay relates to A549. The assay is described as follows: Induction of endoreduplication in human A549 cells measured after 48 hrs. It counts as functional, cell-based.

Mitotic checkpoint serine/threonine-protein kinase BUB1 beta (Homo sapiens), sequence (O60566 whole entry): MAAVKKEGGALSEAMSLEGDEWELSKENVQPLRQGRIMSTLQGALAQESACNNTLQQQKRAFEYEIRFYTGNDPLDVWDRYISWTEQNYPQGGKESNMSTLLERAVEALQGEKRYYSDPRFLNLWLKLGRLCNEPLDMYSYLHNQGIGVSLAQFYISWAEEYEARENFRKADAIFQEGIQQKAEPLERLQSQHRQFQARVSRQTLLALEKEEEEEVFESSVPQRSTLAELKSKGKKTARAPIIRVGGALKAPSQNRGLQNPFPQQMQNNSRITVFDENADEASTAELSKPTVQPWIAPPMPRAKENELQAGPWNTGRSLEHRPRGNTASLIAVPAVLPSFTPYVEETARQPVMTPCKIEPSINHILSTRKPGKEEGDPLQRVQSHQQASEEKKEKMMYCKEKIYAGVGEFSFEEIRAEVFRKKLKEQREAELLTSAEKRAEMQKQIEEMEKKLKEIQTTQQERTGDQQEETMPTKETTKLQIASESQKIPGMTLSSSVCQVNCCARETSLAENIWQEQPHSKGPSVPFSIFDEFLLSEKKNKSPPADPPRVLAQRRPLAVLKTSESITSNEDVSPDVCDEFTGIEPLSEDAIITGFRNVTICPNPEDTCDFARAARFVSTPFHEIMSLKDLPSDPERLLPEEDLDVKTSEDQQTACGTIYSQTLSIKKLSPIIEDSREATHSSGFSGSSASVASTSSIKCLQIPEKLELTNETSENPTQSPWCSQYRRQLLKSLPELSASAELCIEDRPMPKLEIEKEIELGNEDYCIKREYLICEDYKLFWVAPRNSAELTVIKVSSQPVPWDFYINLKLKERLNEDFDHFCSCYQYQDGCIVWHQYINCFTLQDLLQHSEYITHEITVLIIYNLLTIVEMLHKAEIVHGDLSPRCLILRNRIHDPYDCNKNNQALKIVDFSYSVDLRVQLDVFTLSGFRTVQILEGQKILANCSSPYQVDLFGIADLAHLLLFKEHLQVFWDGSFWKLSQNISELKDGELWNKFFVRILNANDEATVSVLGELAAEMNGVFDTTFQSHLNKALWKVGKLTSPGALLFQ

On to `CC(=O)O[C@H]1C(=O)[C@@]2(C)[C@H]([C@H](OC(=O)c3ccccc3)[C@]3(O)C[C@H](OC(=O)[C@H](O)[C@@H](NC(=O)c4ccccc4)c4ccccc4)C(C)=C1C3(C)C)[C@]1(OC(C)=O)CO[C@@H]1C[C@@H]2O` [PACLITAXEL], for which the Activity with HeLa [1] is given as around 25%; in assay [2] it was 3.86. Moreover, the inter-kinetochore distance in [3] stood at 0.58 µm.

Regarding `COC(=O)Nc1nc2cc(C(=O)c3cccs3)ccc2[nH]1` [NOCODAZOLE], the Activity with HeLa [1] is on record as around 25%. Besides, the result in the assay on HeLa [4], with HeLa [5], in the assay with DLD-1 [6] and in the assay with HeLa [7] was Active.

As to `COc1cc2c(Nc3ccc(NC(=O)c4ccccc4)cc3)ncnc2cc1OCCCN1CCOCC1`, the result with DLD-1 [8], with HeLa [5], in the assay with DLD-1 [10], with DLD-1 [12], in the assay with DLD-1 [6] and in the assay on DLD-1 (Homo sapiens) was Active. Besides, the result with HeLa [16], with HeLa [17], in the assay with DLD-1 [18], in the assay with hTERT-HME1, in the assay on HeLa [21] and in the assay with DLD-1 [22] was Active. Besides, the outcome in the assay with HeLa [23] and in the assay with A549 was Active. For the same molecule, the inhibition result (in the assay on DLD-1 [9]; in assay [11]; in the assay on DLD-1 [13]; in [20]) was “Active” each time. Also, the inhibition result (in the assay on DLD-1 [14]; in [19]) was “inactive” each time. In addition, the Activity in the assay on DLD-1 [15] worked out at 0%.
